Where “and” joins values, the source holds several entries; their conditions need not be identical. Equal entries are not always repeated.
System: Fibroblast
Assay: Multiplex assay against human fibroblast
Type: toxicity, cell-based
Summary of the method: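 Per cents of healthy-nucleus cells form the tubulin, mitochondrial-mass and membrane-permeability phenotype values. Live cells were stained at seeding with Hoechst33342, BioTracker Green Microtubule Cytoskeleton Dye, MitoTracker Red and Annexin V Alexa Fluor 680. After compound addition they were imaged on a CQ1 microscope at 37°C and 5% CO2, and CellPathfinder machine-learning gating split them into Hoechst high-intensity objects or normal cells, normal cells into healthy, pyknosed or fragmented nuclei, and pyknosed cells into mitotic or apoptotic.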

[1] = 12 h, 1 µM, compound concentration 1 uM, replicate 1
[2] = 12 h, 1 µM, compound concentration 1 uM, replicate 2
[3] = 12 h, 10 µM, compound concentration 10 uM, replicate 1
[4] = 12 h, 10 µM, compound concentration 10 uM, replicate 2
[5] = 24 h, 1 µM, compound concentration 1 uM, replicate 1
[6] = 24 h, 1 µM, compound concentration 1 uM, replicate 2
[7] = 24 h, 10 µM, compound concentration 10 uM, replicate 1
[8] = 24 h, 10 µM, compound concentration 10 uM, replicate 2
[9] = 48 h, 1 µM, compound concentration 1 uM, replicate 1
[10] = 48 h, 1 µM, compound concentration 1 uM, replicate 2
[11] = 48 h, 10 µM, compound concentration 10 uM, replicate 1
[12] = 48 h, 10 µM, compound concentration 10 uM, replicate 2

## CN1CCCC(n2nc(Cc3ccc(Cl)cc3)c3ccccc3c2=O)CC1.Cl (centres undefined) [AZELASTINE HYDROCHLORIDE]
[1]
  Population Apoptotic (%): 47%
  Population Fragmented Nuclei (%): 25%
  Population Healthy Nuclei (%): 50%
  Population Hoechst High Intensity Objects (%): 11%
  Population Membrane Permeable-Phenotype (%): 26%
  Population Mitochondria Different-Phenotype (%): 9%
  Population Mitotic Cells (%): 52%
  Population Normal (%): 88%
  Population Pyknosed Nuclei (%): 23%
  Population Tubulin-Different-Phenotype (%): 65%
  Total Cell Count: 92
[2]
  Population Apoptotic (%): 25%
  Population Fragmented Nuclei (%): 6%
  Population Healthy Nuclei (%): 84%
  Population Membrane Permeable-Phenotype (%): 7%
  Population Mitochondria Different-Phenotype (%): 57%
  Population Mitotic Cells (%): 75%
  Population Pyknosed Nuclei (%): 8%
  Population Tubulin-Different-Phenotype (%): 68%
  Total Cell Count: 51
[3]
  Population Apoptotic (%): 74%
  Population Fragmented Nuclei (%): 26%
  Population Healthy Nuclei (%): 38%
  Population Hoechst High Intensity Objects (%): 18%
  Population Membrane Permeable-Phenotype (%): 13%
  Population Mitochondria Different-Phenotype (%): 55%
  Population Mitotic Cells (%): 25%
  Population Normal (%): 81%
  Population Pyknosed Nuclei (%): 34%
  Population Tubulin-Different-Phenotype (%): 93%
  Total Cell Count: 138
[4]
  Population Apoptotic (%): 57%
  Population Fragmented Nuclei (%): 14%
  Population Healthy Nuclei (%): 70%
  Population Hoechst High Intensity Objects (%): 4%
  Population Membrane Permeable-Phenotype (%): 84%
  Population Mitochondria Different-Phenotype (%): 98%
  Population Mitotic Cells (%): 42%
  Population Normal (%): 95%
  Population Pyknosed Nuclei (%): 15%
  Population Tubulin-Different-Phenotype (%): 100%
  Total Cell Count: 96
[5]
  Population Apoptotic (%): 40%
  Population Fragmented Nuclei (%): 31%
  Population Healthy Nuclei (%): 42%
  Population Hoechst High Intensity Objects (%): 10%
  Population Membrane Permeable-Phenotype (%): 36%
  Population Mitochondria Different-Phenotype (%): 11%
  Population Mitotic Cells (%): 59%
  Population Normal (%): 89%
  Population Pyknosed Nuclei (%): 25%
  Population Tubulin-Different-Phenotype (%): 66%
  Total Cell Count: 95
[6]
  Population Apoptotic (%): 50%
  Population Fragmented Nuclei (%): 7%
  Population Healthy Nuclei (%): 76%
  Population Hoechst High Intensity Objects (%): 8%
  Population Membrane Permeable-Phenotype (%): 10%
  Population Mitochondria Different-Phenotype (%): 57%
  Population Mitotic Cells (%): 50%
  Population Normal (%): 91%
  Population Pyknosed Nuclei (%): 15%
  Population Tubulin-Different-Phenotype (%): 50%
  Total Cell Count: 57
[7]
  Population Apoptotic (%): 84%
  Population Fragmented Nuclei (%): 32%
  Population Healthy Nuclei (%): 53%
  Population Hoechst High Intensity Objects (%): 18%
  Population Membrane Permeable-Phenotype (%): 17%
  Population Mitochondria Different-Phenotype (%): 62%
  Population Mitotic Cells (%): 15%
  Population Normal (%): 81%
  Population Pyknosed Nuclei (%): 14%
  Population Tubulin-Different-Phenotype (%): 90%
  Total Cell Count: 161
[8]
  Population Apoptotic (%): 95%
  Population Fragmented Nuclei (%): 16%
  Population Healthy Nuclei (%): 58%
  Population Hoechst High Intensity Objects (%): 4%
  Population Membrane Permeable-Phenotype (%): 98%
  Population Mitochondria Different-Phenotype (%): 100%
  Population Mitotic Cells (%): 4%
  Population Normal (%): 95%
  Population Pyknosed Nuclei (%): 25%
  Population Tubulin-Different-Phenotype (%): 100%
  Total Cell Count: 96
[9]
  Population Apoptotic (%): 58%
  Population Fragmented Nuclei (%): 38%
  Population Healthy Nuclei (%): 41%
  Population Hoechst High Intensity Objects (%): 11%
  Population Membrane Permeable-Phenotype (%): 28%
  Population Mitochondria Different-Phenotype (%): 11%
  Population Mitotic Cells (%): 41%
  Population Normal (%): 88%
  Population Pyknosed Nuclei (%): 20%
  Population Tubulin-Different-Phenotype (%): 54%
  Total Cell Count: 95
[10]
  Population Apoptotic (%): 75%
  Population Fragmented Nuclei (%): 31%
  Population Healthy Nuclei (%): 61%
  Population Hoechst High Intensity Objects (%): 8%
  Population Membrane Permeable-Phenotype (%): 10%
  Population Mitochondria Different-Phenotype (%): 1%
  Population Mitotic Cells (%): 25%
  Population Normal (%): 91%
  Population Pyknosed Nuclei (%): 7%
  Population Tubulin-Different-Phenotype (%): 73%
  Total Cell Count: 123
[11]
  Population Apoptotic (%): 90%
  Population Fragmented Nuclei (%): 40%
  Population Healthy Nuclei (%): 52%
  Population Hoechst High Intensity Objects (%): 30%
  Population Membrane Permeable-Phenotype (%): 13%
  Population Mitochondria Different-Phenotype (%): 34%
  Population Mitotic Cells (%): 10%
  Population Normal (%): 69%
  Population Pyknosed Nuclei (%): 6%
  Population Tubulin-Different-Phenotype (%): 84%
  Total Cell Count: 207
[12]
  Population Apoptotic (%): 66%
  Population Fragmented Nuclei (%): 38%
  Population Healthy Nuclei (%): 57%
  Population Hoechst High Intensity Objects (%): 25%
  Population Membrane Permeable-Phenotype (%): 22%
  Population Mitochondria Different-Phenotype (%): 39%
  Population Mitotic Cells (%): 33%
  Population Normal (%): 74%
  Population Pyknosed Nuclei (%): 3%
  Population Tubulin-Different-Phenotype (%): 88%
  Total Cell Count: 253

## Cn1c(-c2csc(C3CCN(CC4=NC5N=CC=CC5N4)CC3)n2)nc2ccccc21 (centres undefined) [BAY-070]
[3]
  Population Apoptotic (%): 66% and 86%
  Population Fragmented Nuclei (%): 30% and 26%
  Population Healthy Nuclei (%): 53% and 58%
  Population Hoechst High Intensity Objects (%): 11% and 14%
  Population Membrane Permeable-Phenotype (%): 12% and 9%
  Population Mitochondria Different-Phenotype (%): 4%
  Population Mitotic Cells (%): 33% and 13%
  Population Normal (%): 88% and 85%
  Population Pyknosed Nuclei (%): 15%
  Total Cell Count: 238 and 282
[4]
  Population Fragmented Nuclei (%): 66% and 53%
  Population Healthy Nuclei (%): 21% and 36%
  Population Hoechst High Intensity Objects (%): 33% and 37%
  Population Membrane Permeable-Phenotype (%): 36% and 29%
  Population Normal (%): 66% and 62%
  Population Pyknosed Nuclei (%): 11% and 10%
  Total Cell Count: 77 and 75
[7]
  Population Apoptotic (%): 51% and 62%
  Population Fragmented Nuclei (%): 23% and 16%
  Population Healthy Nuclei (%): 61% and 67%
  Population Hoechst High Intensity Objects (%): 10% and 13%
  Population Membrane Permeable-Phenotype (%): 9% and 8%
  Population Mitotic Cells (%): 48% and 37%
  Population Normal (%): 89% and 86%
  Population Pyknosed Nuclei (%): 15% and 16%
  Total Cell Count: 222 and 285
[8]
  Population Fragmented Nuclei (%): 65% and 57%
  Population Healthy Nuclei (%): 23% and 30%
  Population Hoechst High Intensity Objects (%): 41% and 29%
  Population Membrane Permeable-Phenotype (%): 30% and 22%
  Population Mitotic Cells (%): 100% and 42%
  Population Normal (%): 58% and 70%
  Population Pyknosed Nuclei (%): 11%
  Population Tubulin-Different-Phenotype (%): 40% and 50%
  Total Cell Count: 74 and 84

## CNCc1ccccc1-c1csc([C@H](C)Nc2nc(C)nc3cc(OC)c(OC)cc23)c1 [BAY-294]
[3]
  Population Apoptotic (%): 43% and 56% and 82%
  Population Fragmented Nuclei (%): 26% and 31% and 27%
  Population Membrane Permeable-Phenotype (%): 18% and 34% and 33%
  Population Normal (%): 70% and 93% and 84%
  Population Pyknosed Nuclei (%): 25% and 52% and 62%
  Population Tubulin-Different-Phenotype (%): 34% and 69% and 83%
[4]
  Population Apoptotic (%): 78% and 55% and 57%
  Population Fragmented Nuclei (%): 54% and 37% and 46%
  Population Hoechst High Intensity Objects (%): 27% and 35% and 55%
  Population Mitotic Cells (%): 21% and 45% and 42%
  Population Normal (%): 72% and 64% and 44%
  Population Pyknosed Nuclei (%): 31% and 19% and 30%
  Population Tubulin-Different-Phenotype (%): 77% and 56% and 100%
[7]
  Population Apoptotic (%): 54% and 89%
  Population Fragmented Nuclei (%): 17% and 38% and 29%
  Population Hoechst High Intensity Objects (%): 41% and 14% and 31%
  Population Normal (%): 58% and 85% and 68%
  Population Pyknosed Nuclei (%): 32% and 54% and 49%
  Population Tubulin-Different-Phenotype (%): 31% and 43% and 83%
[8]
  Population Apoptotic (%): 31% and 93% and 78%
  Population Fragmented Nuclei (%): 33% and 60% and 52%
  Population Hoechst High Intensity Objects (%): 37% and 38% and 54%
  Population Normal (%): 62% and 61% and 45%
  Population Pyknosed Nuclei (%): 29% and 33% and 27%
[11]
  Population Apoptotic (%): 75%
  Population Fragmented Nuclei (%): 40%
  Population Healthy Nuclei (%): 44%
  Population Hoechst High Intensity Objects (%): 35%
  Population Membrane Permeable-Phenotype (%): 43%
  Population Mitochondria Different-Phenotype (%): 52%
  Population Mitotic Cells (%): 25%
  Population Normal (%): 64%
  Population Pyknosed Nuclei (%): 15%
  Population Tubulin-Different-Phenotype (%): 65%
[12]
  Population Apoptotic (%): 100%
  Population Fragmented Nuclei (%): 84%
  Population Healthy Nuclei (%): 8%
  Population Hoechst High Intensity Objects (%): 31%
  Population Membrane Permeable-Phenotype (%): 0%
  Population Mitochondria Different-Phenotype (%): 100%
  Population Mitotic Cells (%): 0%
  Population Normal (%): 68%
  Population Pyknosed Nuclei (%): 7%
  Population Tubulin-Different-Phenotype (%): 0%

Source: ChEMBL document CHEMBL4689842, “EUbOPEN Chemogenomics Library wave 1” (2021)
